Source: ChEMBL document CHEMBL1212894, “Non-peptide macrocyclic histone deacetylase inhibitors derived from tricyclic ketolide skeleton” (J Med Chem, 2010)
Values after ≈ are worked out from the molar mass of the structure shown. Active and inactive are the calls of the source. The rule behind the calls is not given here.

Columns and labels:
Leishmania donovani [1] = test: Antileishmanial activity against Leishmania donovani promastigotes after 72 hrs by alamar blue assay; type: functional, organism-based
Plasmodium falciparum [2] = test: Antimalarial activity against Plasmodium falciparum D6 after 72 hrs by alamar blue assay; type: functional, organism-based; conditions: D6, 72 h
[3] = Selectivity ratio IC50 for HDAC8 to IC50 for HDAC in human HeLa cells nuclear extract; type: cell-based; design: reference not given here
MCF7 = test: Antiproliferative activity against human MCF7 cells after 72 hrs by MTS assay; type: functional
How it was run: (§1)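 Cells kept at 37 °C, 5% CO₂ in recommended media; seeded in 96-well plates the day before, grown at least 24 h, then dosed 72 h with compounds diluted from 1000X DMSO stocks to give 0.1% DMSO final. MTS reagent added for 2 h; absorbance read at 490 nm; EC50 is concentration giving 50% loss of viability.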

[4] = molecular target: T1, Protein deacetylase HDAC6 (Homo sapiens, UniProt Q9UBN7); test: Inhibition of HDAC6
T1 sequence (Q9UBN7 whole entry): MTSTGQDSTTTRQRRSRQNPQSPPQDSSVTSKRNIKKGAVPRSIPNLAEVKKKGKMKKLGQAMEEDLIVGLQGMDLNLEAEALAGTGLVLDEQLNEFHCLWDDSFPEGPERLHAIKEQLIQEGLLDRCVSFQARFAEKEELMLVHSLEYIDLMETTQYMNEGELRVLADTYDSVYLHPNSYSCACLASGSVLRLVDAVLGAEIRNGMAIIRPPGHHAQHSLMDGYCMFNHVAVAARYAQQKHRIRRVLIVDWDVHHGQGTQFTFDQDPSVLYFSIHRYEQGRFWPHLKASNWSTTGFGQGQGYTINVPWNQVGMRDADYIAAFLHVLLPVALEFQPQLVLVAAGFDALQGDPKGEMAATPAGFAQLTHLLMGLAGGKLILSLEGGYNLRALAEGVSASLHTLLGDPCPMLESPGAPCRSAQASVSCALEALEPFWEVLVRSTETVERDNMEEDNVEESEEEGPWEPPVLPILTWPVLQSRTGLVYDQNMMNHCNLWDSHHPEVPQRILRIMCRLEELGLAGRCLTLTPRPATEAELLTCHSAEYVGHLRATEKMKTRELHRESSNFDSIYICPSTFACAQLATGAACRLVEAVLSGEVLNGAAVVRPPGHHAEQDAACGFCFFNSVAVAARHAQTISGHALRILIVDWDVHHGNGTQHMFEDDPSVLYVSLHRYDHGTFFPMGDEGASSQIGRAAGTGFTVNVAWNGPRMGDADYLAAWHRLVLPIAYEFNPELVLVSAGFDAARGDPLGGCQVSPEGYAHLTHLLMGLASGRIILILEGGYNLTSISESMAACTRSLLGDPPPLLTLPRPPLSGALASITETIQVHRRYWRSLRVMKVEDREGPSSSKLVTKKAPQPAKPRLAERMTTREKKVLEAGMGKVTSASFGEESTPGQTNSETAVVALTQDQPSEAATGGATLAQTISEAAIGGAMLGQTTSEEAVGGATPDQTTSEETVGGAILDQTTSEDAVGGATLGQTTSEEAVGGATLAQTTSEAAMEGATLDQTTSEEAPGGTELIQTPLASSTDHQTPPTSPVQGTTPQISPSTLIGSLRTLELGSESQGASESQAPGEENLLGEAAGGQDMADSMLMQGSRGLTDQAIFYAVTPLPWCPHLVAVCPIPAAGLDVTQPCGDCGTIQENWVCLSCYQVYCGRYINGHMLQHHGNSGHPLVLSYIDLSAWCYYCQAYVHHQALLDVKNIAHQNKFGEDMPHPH

Histone deacetylase [5] = molecular target: T2, Histone deacetylase (Plasmodium falciparum, UniProt Q9XYC7); test: Inhibition of Plasmodium falciparum HDAC1
T2 sequence (Q9XYC7 whole entry): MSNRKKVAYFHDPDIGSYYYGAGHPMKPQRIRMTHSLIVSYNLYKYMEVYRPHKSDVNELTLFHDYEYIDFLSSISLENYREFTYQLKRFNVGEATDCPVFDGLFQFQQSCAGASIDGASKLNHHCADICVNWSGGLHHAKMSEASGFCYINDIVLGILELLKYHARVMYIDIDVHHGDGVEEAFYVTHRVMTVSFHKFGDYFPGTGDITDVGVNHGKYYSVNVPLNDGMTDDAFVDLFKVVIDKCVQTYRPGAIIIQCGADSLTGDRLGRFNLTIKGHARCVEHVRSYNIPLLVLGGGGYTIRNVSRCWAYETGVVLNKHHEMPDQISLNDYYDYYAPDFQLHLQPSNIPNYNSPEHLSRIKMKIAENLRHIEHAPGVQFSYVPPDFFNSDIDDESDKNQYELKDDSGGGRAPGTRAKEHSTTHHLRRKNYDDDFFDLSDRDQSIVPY

Histone deacetylase [6] = test: Inhibition of HDAC in human HeLa cell nuclear extracts; type: protein assay
Histone deacetylase 8 = molecular target: T3, Histone deacetylase 8 (Homo sapiens, UniProt Q9BY41); test: Inhibition of HDAC8
T3 sequence (Q9BY41 whole entry): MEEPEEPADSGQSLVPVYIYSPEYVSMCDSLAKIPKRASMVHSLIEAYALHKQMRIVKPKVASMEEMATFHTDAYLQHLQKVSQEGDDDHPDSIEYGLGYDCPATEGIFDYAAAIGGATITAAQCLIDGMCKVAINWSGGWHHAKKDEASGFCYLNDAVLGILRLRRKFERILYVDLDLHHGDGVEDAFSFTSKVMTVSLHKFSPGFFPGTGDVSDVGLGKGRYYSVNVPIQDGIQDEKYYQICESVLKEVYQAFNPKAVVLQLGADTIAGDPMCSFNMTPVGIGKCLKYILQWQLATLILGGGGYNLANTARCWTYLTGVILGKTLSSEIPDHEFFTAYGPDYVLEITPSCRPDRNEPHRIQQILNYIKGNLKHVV

A549 = test: Antiproliferative activity against human A549 cells after 72 hrs by MTS assay; type: functional; how it was run: as §1
[7] = Selectivity index, ratio of IC50 for african green monkey (Cercopithecus aethiops) Vero cells to IC50 for Plasmodium falciparum D6
DU-145 = test: Antiproliferative activity against human DU145 cells after 72 hrs by MTS assay; type: functional; how it was run: as §1
Plasmodium falciparum [8] = test: Antimalarial activity against Plasmodium falciparum W2 after 72 hrs by alamar blue assay; type: functional, organism-based; conditions: W2, 72 h
[9] = Selectivity index, ratio of IC50 for african green monkey (Cercopithecus aethiops) Vero cells to IC50 for Plasmodium falciparum W2
[10] = Antiproliferative activity against human Hs1.Lu cells after 72 hrs by MTS assay; type: cell-based
Leishmania donovani [11] = system: Leishmania donovani
[12] = Leishmania donovani, 72 h, read-out: IC50

| IC50 [4] | IC50 (Histone deacetylase [5]) | IC50 (Histone deacetylase [6]) | IC50 (Histone deacetylase 8) | IC90 (Leishmania donovani [11]) | Compound | IC90 (Leishmania donovani [1]; Leishmania donovani, 72 h) | IC50 (Leishmania donovani [1]; [12]) | IC50 (Plasmodium falciparum [2]) | Ratio IC50 [3] | Activity (MCF7) | Activity (A549) | selectivity ratio ([7]; Vero cells) | Activity (DU-145) | IC50 (Plasmodium falciparum [8]) | selectivity ratio ([9]; Vero cells) | Activity [10] | selectivity ratio ([7]; vero) | selectivity ratio ([9]; vero) | IC50 (Leishmania donovani [1]) |
| --- | --- | --- | --- | --- | --- | --- | --- | --- | --- | --- | --- | --- | --- | --- | --- | --- | --- | --- | --- |
| – | – | – | – | – | N=C(N)c1ccc(OCCCCCOc2ccc(C(=N)N)cc2)cc1 [PENTAMIDINE] | 2.45 µg/mL (≈ 7.2 µM) | 1.17 µg/mL (≈ 3.44 µM) | – | – | – | – | – | – | – | – | – | – | – | – |
| – | – | – | – | – | O=C(CCCCCCC(=O)Nc1ccccc1)NO [VORINOSTAT] | 51.7 µg/mL (≈ 196 µM) | – | – | – | – | – | – | – | – | – | – | – | – | – |
| 1.92 µM | 0.29 µM | 0.1636 µM | 2.86 µM | – | CC[C@H]1OC(=O)[C@H](C)C(=O)[C@H](C)[C@@H](O[C@@H]2O[C@H](C)C[C@H](N(C)Cc3ccc(-c4cn(CCCCCCCCC(=O)NO)nn4)cc3)[C@H]2O)[C@](C)(OC)C[C@@H](C)C2=NCCN3C(=O)O[C@@]1(C)[C@H]3[C@H]2C | 32.3 µg/mL (≈ 33.9 µM) | 14.9 µg/mL (≈ 15.6 µM) | 1.3 µg/mL (≈ 1.36 µM) | 17.5 | 2.56 µM | 2.48 µM | > 3.7 | 3.89 µM | 1.38 µg/mL (≈ 1.45 µM) | > 3.5 | > 10 µM | – | – | – |
| – | – | – | – | – | C[C@@H]1[C@H](O)[C@@H](C)/C=C/C=C/C=C/C=C/C=C/C=C/C=C/[C@H](O[C@@H]2O[C@H](C)[C@@H](O)[C@H](N)[C@@H]2O)C[C@@H]2O[C@](O)(C[C@@H](O)C[C@@H](O)[C@H](O)CC[C@@H](O)C[C@@H](O)CC(=O)O[C@H]1C)C[C@H](O)[C@H]2C(=O)O [AMPHOTERICIN B] | 0.395 µg/mL (≈ 0.427 µM) | 0.079 µg/mL (≈ 0.0855 µM) | – | – | – | – | – | – | – | – | – | – | – | – |
| 3.2 µM | 0.304 µM | 0.2082 µM | 4.56 µM | – | CC[C@H]1OC(=O)[C@H](C)C(=O)[C@H](C)[C@@H](O[C@@H]2O[C@H](C)C[C@H](N(C)Cc3ccc(-c4cn(CCCCCCCCCC(=O)NO)nn4)cc3)[C@H]2O)[C@](C)(OC)C[C@@H](C)C2=NCCN3C(=O)O[C@@]1(C)[C@H]3[C@H]2C | 23.7 µg/mL (≈ 24.5 µM) | 4.8 µg/mL (≈ 4.97 µM) | 1.19 µg/mL (≈ 1.24 µM) | 21.9 | 3.68 µM | 2.81 µM | – | 4.83 µM | 0.897 µg/mL (≈ 0.928 µM) | – | > 10 µM | > 4 | > 5.3 | – |
| – | – | – | – | – | C[C@@H]1CC[C@H]2[C@@H](C)C(=O)O[C@@H]3O[C@@]4(C)CC[C@@H]1[C@]32OO4 [ARTEMISININ] | – | – | 0.0066 µg/mL (≈ 0.0234 µM) | – | – | – | – | – | – | – | – | – | – | – |
| 0.729 µM | 0.01 µM | 0.00103 µM | 0.545 µM | inactive | CC[C@H]1OC(=O)[C@H](C)C(=O)[C@H](C)[C@@H](O[C@@H]2O[C@H](C)C[C@H](N(C)Cc3ccc(-c4cn(CCCCCCC(=O)NO)nn4)cc3)[C@H]2O)[C@](C)(OC)C[C@@H](C)C2=NCCN3C(=O)O[C@@]1(C)[C@H]3[C@H]2C | – | – | 0.137 µg/mL (≈ 0.148 µM) | 529 | 0.75 µM | 0.66 µM | – | 0.82 µM | 0.133 µg/mL (≈ 0.144 µM) | – | > 10 µM | > 35 | > 36 | Not Active |
| 1.18 µM | 0.036 µM | 0.00777 µM | 0.796 µM | inactive | CC[C@H]1OC(=O)[C@H](C)C(=O)[C@H](C)[C@@H](O[C@@H]2O[C@H](C)C[C@H](N(C)Cc3ccc(-c4cn(CCCCCC(=O)NO)nn4)cc3)[C@H]2O)[C@](C)(OC)C[C@@H](C)C2=NCCN3C(=O)O[C@@]1(C)[C@H]3[C@H]2C | – | – | 0.897 µg/mL (≈ 0.986 µM) | 102 | 1.26 µM | 1.17 µM | – | 1.64 µM | 1.79 µg/mL (≈ 1.97 µM) | – | > 10 µM | > 5.3 | > 2.68 | Not Active |

| Compound | IC50 [4] | IC50 (Histone deacetylase [5]) | IC50 (Histone deacetylase [6]) | IC50 (Histone deacetylase 8) | IC90 (Leishmania donovani [11]) | IC90 (Leishmania donovani [1]; Leishmania donovani, 72 h) | IC50 (Leishmania donovani [1]; [12]) | IC50 (Plasmodium falciparum [2]) | Ratio IC50 [3] | Activity (MCF7) | Activity (A549) | selectivity ratio ([7]; Vero cells) | Activity (DU-145) | IC50 (Plasmodium falciparum [8]) | selectivity ratio ([9]; Vero cells) | Activity [10] | selectivity ratio ([7]; vero) | selectivity ratio ([9]; vero) | IC50 (Leishmania donovani [1]) |
| --- | --- | --- | --- | --- | --- | --- | --- | --- | --- | --- | --- | --- | --- | --- | --- | --- | --- | --- | --- |
| CC[C@H]1OC(=O)[C@H](C)C(=O)[C@H](C)[C@@H](O[C@@H]2O[C@H](C)C[C@H](N(C)Cc3ccc(-c4cn(CCCCCCCC(=O)NO)nn4)cc3)[C@H]2O)[C@](C)(OC)C[C@@H](C)C2=NCCN3C(=O)O[C@@]1(C)[C@H]3[C@H]2C | 1.71 µM | 0.04 µM | 0.1042 µM | 0.58 µM | – | 35.8 µg/mL (≈ 38.2 µM) | 19.7 µg/mL (≈ 21 µM) | 1.32 µg/mL (≈ 1.4 µM) | – | 1.35 µM | 1.64 µM | – | 3.7 µM | 1.47 µg/mL (≈ 1.57 µM) | – | > 10 µM | > 3.6 | > 3.3 | – |
